Assay outcomes as filed in PubChem BioAssay.
An excerpt weighted towards active compounds, which were near 1.1% of everything screened.
GSK3beta inhib: human GSK3beta kinase inhibitors, primary screen, biochemical, cell-free homogeneous, HTS; Glycogen synthase kinase-3 beta (Homo sapiens), P49841; GST-GSK3beta kinase, ADP-Glo luminescence, 60 min; hits give low values; activity score (negative = inhibition), % at 10 µM; actives 0.038% (n = 300,000); AID 2097, 2009;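 active = more than half of replicate wells score below -50%, meaning over 50% inhibition versus plate controls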;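 also: 0% = median DMSO wells and -100% = median GW8510 positive control wells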
Target sequence (P49841 whole entry, looked up): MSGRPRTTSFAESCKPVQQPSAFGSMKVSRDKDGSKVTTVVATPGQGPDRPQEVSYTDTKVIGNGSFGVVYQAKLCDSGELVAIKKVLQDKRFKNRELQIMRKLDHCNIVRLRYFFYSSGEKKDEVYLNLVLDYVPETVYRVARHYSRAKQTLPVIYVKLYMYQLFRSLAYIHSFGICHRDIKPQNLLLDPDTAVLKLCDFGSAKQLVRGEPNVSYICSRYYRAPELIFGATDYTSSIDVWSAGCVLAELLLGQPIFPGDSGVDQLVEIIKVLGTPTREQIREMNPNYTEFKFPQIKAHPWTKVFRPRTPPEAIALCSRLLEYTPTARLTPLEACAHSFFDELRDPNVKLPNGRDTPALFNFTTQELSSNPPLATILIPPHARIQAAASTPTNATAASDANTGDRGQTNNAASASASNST
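Assay system: GST-tagged human GSK3beta kinase, cell-free; Input: 1.6 ng GSK3beta; Medium: Tris/MgCl2 kinase buffer; Timing: 60 min enzyme reaction, room temperature; Signal: ADP-Glo luminescence quantifying ADP generated by kinase; Evaluation: score relative to plate controls; Benchmarks: DMSO neutral wells and GW8510 at 20 µM as positive.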
SR-BI DiI inh: inhibitors of SR-BI mediated HDL lipid uptake, primary screen, ldlA[mSR-BI] cells, fluorescence, single point | Scavenger receptor class B member 1 (Mus musculus), Q61009 | ldlA[mSR-BI] CHO cells, DiI-HDL uptake fluorescence, 3 h | inhibition, % at 12.5 µM | actives 0.96% (n = 320,000);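 active = mean replicate inhibition of at least 70% and a set share of replicates each scoring 70 or more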;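 also: 0% = median of neutral control wells and 100% = median of positive control wells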
SR-BI uptake up: activators of SR-BI mediated DiI-HDL uptake, primary screen, ldlA[mSR-BI] CHO cells, DiI fluorescence; activation, % at 12.5 µM; 3 h; 100 = double the neutral-control signal; actives 0.096% (n = 320,000);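 active = mean replicate activation of at least 60% and every replicate at or above 60%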;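 also: 0% = median plate neutral-control signal and 100% = twice that signal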
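Test system: SR-BI-overexpressing, LDLR-lacking CHO cells; Also added: labelled HDL, 10 µg/mL; Measured by: bottom-read cell fluorescence after medium removal, ex 550/em 595 nm; Timing: 3 h uptake period with compound, 37 °C; Buffer or medium: F12, 0.5% BSA, 25 mM HEPES; Doses: single compound concentration, delivered by pin transfer.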
GSK3A inh: blockers of GSK3A enzyme activity – biochemical, luminescence, cell-free homogeneous, HTS, primary screen; Glycogen synthase kinase-3 alpha (Homo sapiens), P49840; GSK-3 alpha kinase, ADP-Glo luminescence, 60 min; inhibition, % at 10 µM; actives 0.1% (n = 320,000); AID 2650, 2010;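 active = more than half of replicates show inhibition above 20%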;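 also: GST-tagged GSK-3 alpha with peptide substrate and 25 µM ATP; 0% = DMSO neutral wells and 100% = GW8510 positive control wells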
CDK5 p35 inh: inhibitors of human CDK5/p35 kinase, primary screen, biochemical, single concentration; Cyclin-dependent kinase 5 (Homo sapiens) + Cyclin-dependent kinase 5 activator 1 (Homo …; Recombinant CDK5/p35, ADP-Glo luminescence, 60 min; inhibition, % at 10 µM; actives 0.01% (n = 330,000);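 active = highest replicate inhibition of at least 50% and at least 75% of replicates reaching 50%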;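 also: plate controls were DMSO neutral control for no effect and GW8510 at 10 µM for full effect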
* marks the source's active call; other numbers are inactive results; . = not tested or not shown.

SMILES	GSK3beta inhib	SR-BI DiI inh	SR-BI uptake up	GSK3A inh	CDK5 p35 inh
O=C(Nc1ccncc1)c1ccc2c(c1)S(=O)(=O)c1ccccc1C2=O	-3	2	-2	-2	-1
N#CCCN(C(=O)COC(=O)CCc1ccccc1)c1ccccc1	3	-14	14	-2	1
Cc1cc(C)n(-c2ccc(C(=O)Nc3ccccc3N3CCOCC3)cc2)n1	-2	80*	-80	4	1
CN=C1S/C(=C\c2ccc(O)c(OC)c2)C(=O)N1C	-3	.	.	8	.
C=CCOc1ccc2cccc(/C=N/NC(=O)c3cc4cc([N+](=O)[O-])ccc4s3)c2c1	3	77*	-77	-1	-2
C/C(=N\NC(=O)c1cccc(N/N=C(\C)c2cc(O)ccc2O)c1)c1cc(O)ccc1O	-4	85*	-85	.	1
Cc1[nH]n(-c2nc(-c3ccc(Cl)cc3)cs2)c(=O)c1N=Nc1ccc(O)cc1	1	110*	-111	0	0
O=C(Cc1ccccc1)Nc1ncccn1	1	-25	25	-2	-1
COc1ccc(C(C(=O)NC(C)(C)C)N(C(=O)CCC(=O)Nc2ccccn2)C2CCCCC2)cc1 (configuration not stated)	2	-16	16	-1	-3
Oc1ccccc1/C=N/NC(=S)NC1CC2CC1C1C=CCC21 (configuration not stated)	-4	85*	-85	0	2
Cc1ccc(-n2nnnc2SCC(=O)NCC2(N3CCOCC3)CCCCC2)c(C)c1	.	-4	4	.	-1
COCCn1c(=NC(=O)/C=C/c2cccs2)sc2cc(NC(C)=O)ccc21	2	72*	-72	1	1
Cc1ccc(-c2cc(C(=O)NCCc3ccc(S(N)(=O)=O)cc3)c3ccccc3n2)cc1	0	86*	-86	-5	1
O=C(N/N=C/c1cc(Br)ccc1O)c1ccncc1	1	120*	-120	8	1
CCC(C)C(=O)Nc1nc(C)c(-c2csc(Nc3ccccc3OC)n2)s1 (configuration not stated)	0	78*	-78	-3	0
CC1CCc2c(sc(NC(=O)c3ccc(-c4ccccc4[N+](=O)[O-])o3)c2C#N)C1 (configuration not stated)	1	90*	-90	-1	1
CC(C)(C)C(=O)NN=C1CCC(c2ccccc2)CC1 (configuration not stated)	3	-20	20	1	-3
CCc1sc(NC(C)=O)nc1-c1ccccc1	-3	7	-7	-3	0
COc1ccccc1CNC(=O)COC(=O)Cc1ccc(Br)cc1	.	-8	8	-1	0
Cc1ccc(S(=O)(=O)N2CCOCC2)cc1C(=O)Nc1ccc(S(=O)(=O)Nc2nccs2)cc1	3	.	.	-1	0
C/C(=N\NC(=O)c1nn(C)c(C)c1Br)c1ccc(NC(=O)C2CCCC2)cc1	-2	80*	-80	.	0
C/C(=N/Nc1ccc(C(=O)c2c(C)cc3ccccn23)cc1[N+](=O)[O-])c1ccc(O)cc1	.	101*	-101	.	2
Cc1ccsc1/C=N/NC(=O)c1nnn(-c2nonc2N)c1CN(C)c1ccccc1	-1	7	-7	13	-2
O=C(N/N=C/c1c[nH]c2ccccc12)c1cc(-c2ccccc2)n[nH]1	0	34	-34	1	0
CCOc1ccccc1NC(=O)c1cccc2ccccc12	5	70*	-70	-2	0
SMILES	GSK3beta inhib	SR-BI DiI inh	SR-BI uptake up	GSK3A inh	CDK5 p35 inh
COCCCNc1nc(N)c([N+](=O)[O-])c(NC2CCCCC2)n1	-22	18	-18	60*	2
Cc1ccc(C(=O)CN2C(=O)NC3(CCCCCC3)C2=O)c(C)c1	4	-9	9	5	5
N#Cc1c(Cl)nc(-c2ccncc2)nc1-c1ccccc1	-62*	-21	21	75*	1
COc1ccc(C2/C=C\CN(CC(C)C)CC(=O)N2Cc2cccc(F)c2)cc1 (configuration not stated)	.	-1	1	.	4
Cc1cccc(NC(=O)c2cc(-c3cc(C)cc(C)c3O)n[nH]2)c1	2	72*	-72	0	0
O=C(O)CC(C(=O)Nc1ccc(Cl)cc1Cl)C1CCCO1 (configuration not stated)	4	-15	15	1	1
CCN(c1ccccc1)S(=O)(=O)c1ccc(Cl)c(NC(=O)CSc2nnc(C)s2)c1	-1	.	.	-1	0
CC1=CC(=C(C#N)c2nc3ccccc3s2)C=C(C)N1Cc1ccco1	1	109*	-109	-3	1
CC1CC(=O)c2ccccc2C1C (configuration not stated)	.	-12	12	.	1
COc1cc(/C=C(/C#N)c2ccccc2)ccc1Oc1ccc([N+](=O)[O-])cn1	0	44	-44	1	1
COc1ccc(C(=O)Nc2cc3c4c(c2)C(C)C(=O)N4CCC3)cc1OC (configuration not stated)	-2	79*	-79	1	1
Cc1nnc(SCC(=O)NC2CCS(=O)(=O)C2)n1Cc1ccccc1 (configuration not stated)	1	-66	66*	4	0
O=C(N/N=C/C=C/c1ccccc1)c1cnccn1	0	-240	240*	2	-4
CC(C)c1cc(C(=O)N2CCCC(N3CCN(c4ccc(F)cc4)CC3)C2)n(C)n1 (configuration not stated)	17	49	-49	.	1
Cc1[nH]nc2c1C(c1ccc(N(C)C)cc1)C1=C(CC(C)(C)CC1=O)N2 (configuration not stated)	-18	19	-19	13	0
CCCN(CCC)Cc1c(C(=O)N/N=C/c2ccncc2)nnn1-c1nonc1N	-45	2	-2	74*	-2
Cc1ccc(S(=O)(=O)N2CCCC2)cc1C(=O)NCC(C)(C)N1CCOCC1	.	-17	17	-2	-1
COc1ccc(/C=C/C(=O)Nc2cccc(S(=O)(=O)NC3=NCCCCC3)c2)cc1	-2	.	.	-4	3
COc1ccc(/C=N/Nc2nc(Nc3ccccc3)nc(N3CCCCC3)n2)c(OC)c1	0	89*	-89	-4	-2
CN=C1S/C(=C\c2ccc(OCC(=O)OC)c(OC)c2)C(=O)N1C	0	-441	441*	0	-1
CCOc1ccc(OCC)c(NC(=O)Nc2ccc3c(c2)N(C)C(=O)CS3)c1	2	88*	-88	0	0
Cc1cc(C)c(NC(=O)COC(=O)c2cc([N+](=O)[O-])ccc2N2CCOCC2)c(C)c1	0	47	-47	-2	3
